We go through 10 molecules from ChEMBL document CHEMBL1152940 (Bioorg Med Chem, 2009).

In general, Ki refers to a measure of affinity in units of concentration, obtained from inhibition or displacement. A lower Ki goes with a stronger hold on the target. As a reminder, the EC50 is the concentration that produces a half-maximal response.

The target of assay [1] is D(2) dopamine receptor (Rattus norvegicus) (UniProt P61169). The assay can be described thus: Agonist activity at rat dopamine D2short receptor expressed in CHO-K1 cells assessed as stimulation of [35S]GTPgammaS binding by liquid scintillation counting relative to dopamine. The format is functional, cell-based. The gist of the method:
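Membranes from CHO-K1 cells stably expressing the receptor were prepared by sonication in Tris buffer (pH 7.4, with NaCl, KCl, MgCl2 and EDTA). They were incubated with 0.2 nM [35S]GTPγS, 10 µM GDP and a compound concentration series for 90 min at 25 °C. Samples were filtered on GF/B and washed with ice-cold phosphate buffer before scintillation counting. Curves were fitted by non-linear regression. Means ± SEM come from ≥2 independent experiments, each in duplicate.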
In general terms: Binding of GTPγS marks nucleotide exchange on a G protein.

Assay [2] deals with D(1A) dopamine receptor (Homo sapiens, UniProt P21728). In words: Displacement of [3H]SCH23390 from dopamine D1 receptor expressed in Ltk deficient fibroblast cells by liquid scintillation counting. The format is cell-based. For orientation: Loss of bound radioactivity is the signal in a displacement assay; it reports binding, not function.
D(1A) dopamine receptor, sequence (P21728 whole entry): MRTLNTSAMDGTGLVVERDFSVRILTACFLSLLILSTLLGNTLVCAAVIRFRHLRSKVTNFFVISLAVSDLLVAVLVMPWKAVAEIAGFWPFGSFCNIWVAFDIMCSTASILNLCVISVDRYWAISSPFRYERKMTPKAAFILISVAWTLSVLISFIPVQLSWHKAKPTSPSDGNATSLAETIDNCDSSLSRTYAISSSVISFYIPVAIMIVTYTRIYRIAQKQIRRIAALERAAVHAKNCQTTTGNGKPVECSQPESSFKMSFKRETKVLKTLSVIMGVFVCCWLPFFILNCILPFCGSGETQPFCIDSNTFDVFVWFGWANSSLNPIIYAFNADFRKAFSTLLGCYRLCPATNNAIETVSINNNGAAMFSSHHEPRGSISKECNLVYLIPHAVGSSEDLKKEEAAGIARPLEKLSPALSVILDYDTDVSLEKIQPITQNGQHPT
The target of assay [3] is T1, D(2) dopamine receptor (Rattus norvegicus, UniProt P61169). The assay can be described thus: Displacement of [3H]raclopride from rat dopamine D2short receptor expressed in CHO-K1 cells by liquid scintillation counting. The format is cell-based.
T1 sequence (P61169 whole entry): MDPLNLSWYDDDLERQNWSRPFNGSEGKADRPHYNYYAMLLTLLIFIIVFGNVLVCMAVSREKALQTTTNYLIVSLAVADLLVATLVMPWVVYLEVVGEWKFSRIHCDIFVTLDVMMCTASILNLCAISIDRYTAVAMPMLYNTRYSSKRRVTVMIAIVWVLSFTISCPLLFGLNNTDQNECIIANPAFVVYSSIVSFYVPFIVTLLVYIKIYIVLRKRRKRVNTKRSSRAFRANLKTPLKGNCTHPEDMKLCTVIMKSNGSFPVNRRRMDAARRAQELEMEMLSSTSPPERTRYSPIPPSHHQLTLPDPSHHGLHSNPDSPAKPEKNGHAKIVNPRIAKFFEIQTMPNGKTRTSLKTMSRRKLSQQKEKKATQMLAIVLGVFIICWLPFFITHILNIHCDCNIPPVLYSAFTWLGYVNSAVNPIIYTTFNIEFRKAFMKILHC
Assay [4] has as its target T1, D(2) dopamine receptor. In words: Agonist activity at rat dopamine D2short receptor expressed in CHO-K1 cells assessed as stimulation of [35S]GTPgammaS binding by liquid scintillation counting. Format: functional, cell-based.
Assay [5] is described as follows: Selectivity index, ratio of Ki for dopamine D1 receptor to Ki for rat dopamine D2short receptor.

D(2) dopamine receptor (Rattus norvegicus), sequence (P61169 whole entry): as above

Consider `CCN1CCc2cc(-c3ccccc3)cc3c2[C@H]1Cc1ccc(O)c(O)c1-3`, for which the Efficacy in assay [1] was found to be 72%. Moreover, the Ki amounted to 31 nM in assay [2] and 14 nM in assay [3]. In assay [4], the 50% effective concentration (EC50) stood at 51 nM. In addition, the Ratio Ki in assay [5] is 2.2.
Turning to `CCCN1CCc2cc(C)cc3c2[C@H]1Cc1ccc(O)c(O)c1-3`, the Efficacy in assay [1] was determined as 65%. For the same molecule, the inhibition constant (Ki) in assay [2] was found to be 278 nM; in assay [3], 9.2 nM. Moreover, in assay [4], the 50% effective concentration (EC50) was found to be 40 nM. Further, the Ratio Ki in assay [5] stood at 30.
Regarding `Cc1cc2c3c(c1)-c1c(ccc(O)c1O)C[C@H]3N(C)CC2`, the half-maximal effective concentration (EC50) in assay [4] is 43 nM.
`CN1CCc2cc(-c3ccc(O)cc3)cc3c2[C@H]1Cc1ccc(O)c(O)c1-3` had an inhibition constant (Ki) in assay [2] of 755 nM. The 50% effective concentration (EC50) in assay [4] is 8.5 nM. Also, the Ratio Ki in assay [5] was 182.
`CN1CCc2cccc3c2[C@H]1Cc1ccc(O)c(O)c1-3`: in assay [1], the Efficacy came to 58%.
With `CCN1CCc2cc(-c3ccc(O)cc3)cc3c2[C@H]1Cc1ccc(O)c(O)c1-3`, the Efficacy in assay [1] was determined as 112%. Also, the inhibitory constant (Ki) in assay [2] stood at 124 nM; in assay [3], 1.5 nM. Moreover, the half-maximal effective concentration (EC50) in assay [4] was 8.7 nM. The Ratio Ki in assay [5] came to 83.
As for `CCCN1CCc2cc(-c3ccc(O)cc3)cc3c2[C@H]1Cc1ccc(O)c(O)c1-3`, the Efficacy in assay [1] turned out to be 99%. The inhibition constant (Ki) is 94 nM in assay [2] and 2 nM in assay [3]. In addition, the EC50 in assay [4] was 12 nM. For the same molecule, the Ratio Ki in assay [5] amounted to 47.
The corresponding values for `CCN1CCc2cc(C)cc3c2[C@H]1Cc1ccc(O)c(O)c1-3` are 112%, 1340 nM, 115 nM, 480 nM and 12.
The corresponding values for `CCCN1CCc2cc(-c3ccccc3)cc3c2[C@H]1Cc1ccc(O)c(O)c1-3` are 100%, 669 nM, 192 nM, 577 nM and 3.5.
Consider `CN1CCc2cc(-c3ccccc3)cc3c2[C@H]1Cc1ccc(O)c(O)c1-3`, for which the inhibition constant (Ki) in assay [2] turned out to be 88 nM. For the same molecule, the EC50 in assay [4] stood at 23 nM. Further, in assay [5], the Ratio Ki was 7.5.
